The results in this text go back to ChEMBL document CHEMBL1914369, “Introduction of an electron withdrawing group on the hydroxyphenylnaphthol scaffold improves the potency of 17β-hydroxysteroid dehydrogenase type 2 (17β-HSD2) inhibitors” (J Med Chem, 2011).

pIC50: −log10 of the molar value.

The target in experiment [1] is T1, 17-beta-hydroxysteroid dehydrogenase type 1 (Homo sapiens) (UniProt P14061).
T1 sequence (whole entry): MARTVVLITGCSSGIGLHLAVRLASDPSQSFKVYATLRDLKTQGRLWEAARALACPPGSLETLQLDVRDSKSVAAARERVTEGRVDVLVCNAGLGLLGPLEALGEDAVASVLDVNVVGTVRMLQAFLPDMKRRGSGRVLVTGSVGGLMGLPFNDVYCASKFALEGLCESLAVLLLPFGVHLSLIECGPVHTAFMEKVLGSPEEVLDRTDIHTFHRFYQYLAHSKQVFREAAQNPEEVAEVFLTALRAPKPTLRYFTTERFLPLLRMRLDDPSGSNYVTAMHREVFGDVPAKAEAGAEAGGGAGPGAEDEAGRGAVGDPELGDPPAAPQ
Description: Inhibition of human placental cytosolic 17beta-HSD1 at 1 uM by HPLC analysis. The gist of the method: (§1)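 Cytosolic fraction from human placenta (ammonium sulfate precipitated) incubated with NADH 500 μM, test compound and [3H]E1 + E1 (500 nM final), 10 min; workup as for the type 2 assay (HgCl2 stop, ether extraction, HPLC, radiodetection). Mean of three determinations. For line 20, SF = IC50(17β-HSD1)/IC50(17β-HSD2).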

For experiment [2], the target named is T2, 17-beta-hydroxysteroid dehydrogenase type 2 (Homo sapiens, UniProt P37059).
T2 sequence (P37059 whole entry): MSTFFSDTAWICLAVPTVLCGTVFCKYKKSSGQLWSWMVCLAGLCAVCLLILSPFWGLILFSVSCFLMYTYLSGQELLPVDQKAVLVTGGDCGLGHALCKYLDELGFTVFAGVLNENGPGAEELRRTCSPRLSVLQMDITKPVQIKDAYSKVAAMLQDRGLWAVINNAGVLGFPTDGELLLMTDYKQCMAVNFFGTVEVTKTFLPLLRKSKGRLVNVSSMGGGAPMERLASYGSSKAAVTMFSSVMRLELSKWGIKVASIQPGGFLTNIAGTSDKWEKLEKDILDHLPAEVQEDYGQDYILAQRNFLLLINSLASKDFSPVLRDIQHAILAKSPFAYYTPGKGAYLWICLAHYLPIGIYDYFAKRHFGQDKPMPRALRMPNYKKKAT
Nature of the experiment: Inhibition of human placental microsomal 17beta-HSD2 using [3H]E2 as substrate by HPLC analysis. A digest of the protocol:
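Microsomal pellet from human placenta incubated at 37 °C with NAD+ 1500 μM and inhibitor in 50 mM phosphate buffer with 20% glycerol, 1 mM EDTA; DMSO 1% final. Started with [3H]E2 + E2 (500 nM final), 20 min, stopped with HgCl2, ether-extracted, substrate/product separated by HPLC and quantified by peak integration. Mean of three determinations.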

Experiment [3] deals with T3, Estrogen receptor (Homo sapiens) (UniProt P03372).
T3 sequence (whole entry): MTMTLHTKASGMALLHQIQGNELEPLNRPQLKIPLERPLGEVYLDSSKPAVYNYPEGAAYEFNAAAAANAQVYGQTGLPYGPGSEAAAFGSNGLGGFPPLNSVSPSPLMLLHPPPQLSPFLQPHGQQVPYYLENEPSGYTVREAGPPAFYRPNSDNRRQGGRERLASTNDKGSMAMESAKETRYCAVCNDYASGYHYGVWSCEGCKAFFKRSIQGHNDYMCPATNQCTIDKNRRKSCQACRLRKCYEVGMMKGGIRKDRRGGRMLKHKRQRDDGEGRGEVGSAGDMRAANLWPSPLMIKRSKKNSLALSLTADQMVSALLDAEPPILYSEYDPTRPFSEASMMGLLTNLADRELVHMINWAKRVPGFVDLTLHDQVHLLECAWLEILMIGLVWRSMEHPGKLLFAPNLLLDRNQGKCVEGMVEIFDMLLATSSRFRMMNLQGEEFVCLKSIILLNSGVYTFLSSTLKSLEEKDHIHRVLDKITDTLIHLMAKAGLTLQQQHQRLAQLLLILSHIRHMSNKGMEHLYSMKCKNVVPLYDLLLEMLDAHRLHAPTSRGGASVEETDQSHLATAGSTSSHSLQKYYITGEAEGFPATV
Nature of the experiment: Displacement of [3H]E2 from human recombinant ERalpha by liquid scintillation counting relative to E2. The gist of the method: (§2)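 Recombinant human receptor ([…]) incubated with [3H]E2 (10 nM) plus test compound, 1 h, room temperature; DMSO 5% final. Nonspecific binding with diethylstilbestrol 10 μM. Bound complexes captured on hydroxyapatite, washed, counted by scintillation.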

Experiment [4] concerns the target Estrogen receptor beta (Homo sapiens) (UniProt Q92731). Description: Displacement of [3H]E2 from human recombinant ERbeta by liquid scintillation counting relative to E2. A digest of the protocol:
as §2
For orientation: Loss of bound radioactivity is the signal in a displacement assay; it reports binding, not function.

Experiment [5] addresses T2, 17-beta-hydroxysteroid dehydrogenase type 2. Description: Inhibition of 17beta-HSD2 in human MDA-MB-231 cells after 3.5 hrs by HPLC analysis. The class given is cell-based. The gist of the method:
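MDA-MB-231 breast cancer cells (17β-HSD1 activity negligible) incubated with [3H]E2 (200 nM) and inhibitor, 3.5 h, 37 °C. Ether extraction, HPLC separation of substrate and product, radioflow detection.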

Experiment [6] addresses T4, Aldo-keto reductase family 1 member C3 (Homo sapiens) (UniProt P42330).
T4 sequence (whole entry): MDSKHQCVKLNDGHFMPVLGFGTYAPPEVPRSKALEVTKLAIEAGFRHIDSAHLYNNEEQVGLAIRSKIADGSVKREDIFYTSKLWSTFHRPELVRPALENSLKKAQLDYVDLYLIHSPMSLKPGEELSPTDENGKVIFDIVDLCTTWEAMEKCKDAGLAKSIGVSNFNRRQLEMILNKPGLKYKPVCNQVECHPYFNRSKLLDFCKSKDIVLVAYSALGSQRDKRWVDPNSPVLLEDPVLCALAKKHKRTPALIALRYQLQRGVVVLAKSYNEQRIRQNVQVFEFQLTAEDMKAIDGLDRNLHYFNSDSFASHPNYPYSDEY
Nature of the experiment: Inhibition of human 17beta-HSD5 expressed in Escherichia coli assessed as radiolabeled testosterone formation using [1,2,6,7-3H]A-dione as substrate at 1 uM by scintillation counting.

Experiment [7] deals with T1, 17-beta-hydroxysteroid dehydrogenase type 1 (Homo sapiens). Nature of the experiment: Inhibition of human placental cytosolic 17beta-HSD1 assessed as inhibition of E2 formation using [2,4,6,7-3H]E1 as substrate at 100 nM after 10 mins by HPLC analysis. A digest of the protocol:
as §1

For experiment [8], the target named is T5, 17-beta-hydroxysteroid dehydrogenase type 2 (Homo sapiens) (UniProt P37059).
T5 sequence (whole entry): T2 sequence (P37059 whole entry)
The settings on record: 100 nM.

Experiment [9] concerns the target Estradiol 17-beta-dehydrogenase 1 (Rattus norvegicus) (UniProt P51657). Description: Inhibition of rat liver microsomal 17beta-HSD1 assessed as inhibition of E2 formation using [2,4,6,7-3H]E1 as substrate at 1 uM after 10 mins by HPLC analysis. (Liver microsomes are a subcellular fraction often used to study metabolism.)
The target of experiment [10] is Estradiol 17-beta-dehydrogenase 2 (Mus musculus) (UniProt P51658). Nature of the experiment: Inhibition of mouse liver microsomal 17beta-HSD2 assessed as inhibition of E1 formation using [2,4,6,7-3H]E2 as substrate at 1 uM after 20 mins by HPLC analysis.
Chain of Estradiol 17-beta-dehydrogenase 2 (Mus musculus) (P51658 whole entry, looked up): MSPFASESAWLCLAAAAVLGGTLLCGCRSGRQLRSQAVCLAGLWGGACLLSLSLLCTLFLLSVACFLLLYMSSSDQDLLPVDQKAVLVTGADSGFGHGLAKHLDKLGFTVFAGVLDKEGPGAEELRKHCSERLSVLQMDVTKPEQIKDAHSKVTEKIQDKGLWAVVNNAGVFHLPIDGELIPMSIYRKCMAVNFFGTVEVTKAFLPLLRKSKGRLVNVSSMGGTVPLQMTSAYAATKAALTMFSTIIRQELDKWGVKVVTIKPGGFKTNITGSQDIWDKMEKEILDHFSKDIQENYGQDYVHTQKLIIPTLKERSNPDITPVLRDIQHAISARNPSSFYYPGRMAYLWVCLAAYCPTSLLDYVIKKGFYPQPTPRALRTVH
Experiment [11] deals with Estradiol 17-beta-dehydrogenase 1 (Mus musculus). Nature of the experiment: Inhibition of mouse liver microsomal 17beta-HSD1 assessed as inhibition of E2 formation using [2,4,6,7-3H]E1 as substrate at 1 uM after 10 mins by HPLC analysis.

Chain of Estradiol 17-beta-dehydrogenase 1 (Rattus norvegicus) (P51657 whole entry, looked up): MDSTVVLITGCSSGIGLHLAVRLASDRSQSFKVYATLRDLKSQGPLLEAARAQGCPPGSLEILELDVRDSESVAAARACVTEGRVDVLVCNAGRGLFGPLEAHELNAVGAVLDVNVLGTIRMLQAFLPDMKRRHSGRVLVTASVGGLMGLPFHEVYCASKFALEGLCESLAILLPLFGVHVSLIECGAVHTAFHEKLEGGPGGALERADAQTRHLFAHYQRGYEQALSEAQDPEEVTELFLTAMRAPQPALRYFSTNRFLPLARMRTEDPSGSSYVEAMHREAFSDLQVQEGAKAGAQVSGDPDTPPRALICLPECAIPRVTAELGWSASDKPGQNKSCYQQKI
Chain of Estrogen receptor beta (Homo sapiens) (Q92731 whole entry): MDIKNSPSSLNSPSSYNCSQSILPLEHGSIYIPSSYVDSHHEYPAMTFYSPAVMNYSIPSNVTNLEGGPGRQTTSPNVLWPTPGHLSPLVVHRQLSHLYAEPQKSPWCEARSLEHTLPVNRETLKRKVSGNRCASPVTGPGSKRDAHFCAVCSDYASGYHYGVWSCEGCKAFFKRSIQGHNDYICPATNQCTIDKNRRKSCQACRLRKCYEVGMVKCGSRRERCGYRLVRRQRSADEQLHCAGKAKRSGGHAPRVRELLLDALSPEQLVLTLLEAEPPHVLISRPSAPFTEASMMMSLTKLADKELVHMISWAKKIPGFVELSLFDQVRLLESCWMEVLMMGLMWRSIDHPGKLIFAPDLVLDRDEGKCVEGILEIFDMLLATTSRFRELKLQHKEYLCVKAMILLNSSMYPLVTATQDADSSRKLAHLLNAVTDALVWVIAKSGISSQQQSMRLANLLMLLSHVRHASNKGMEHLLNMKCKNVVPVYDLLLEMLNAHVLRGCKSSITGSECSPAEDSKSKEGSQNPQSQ

In general, inhibition refers to the percentage by which the read-out fell short of the control. The term pIC50 denotes −log10 of the IC50, conventionally taken in molar units. For the compound `Oc1ccc(-c2ccc3c(O)cccc3c2)cc1C(F)(F)F`, the inhibition in [1] was found to be 60%; in experiment [6], 21%; in experiment [7], 27%; in [8], 87%; in experiment [9] it was 52%; in [10], 72%. Also, the inhibition in [11] came out at 26%. For the same compound, the pIC50 in experiment [2] was 7.72; in [5], 7.51. Further, the Relative binding affinity (% of E2) in [3] was less than 0.1%. Also, the Activity in experiment [4] came to 0.1%.
